Test results: ChEMBL document CHEMBL1124548 (1989)

Assays:
[1] = target: Human immunodeficiency virus type 1 reverse transcriptase (Human immunodeficiency virus 1) (UniProt Q72547); assay: Inhibitory activity against HIV-1 replication in MT-4 cells; assay type: functional, cell-based; settings: MT4
Procedure, shortened: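 HTLV-IIIB strain of HIV in MT-4 cells, run in parallel with cytotoxicity on uninfected MT-4 cells. The read-out is protection of infected cells from virus-induced cytopathic effect. ED50 is the dose giving 50% protection.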

MT4 = assay: Cytotoxic dose in MT-4 cells; assay type: functional; settings: Homo sapiens, read-out: CD50 (the source's name)
[2] = target: Human immunodeficiency virus type 1 reverse transcriptase (Human immunodeficiency virus 1) (UniProt Q72547); assay: Selectivity index is the […] values against inhibition of HIV-1 in MT-4 cells; assay type: functional, cell-based; settings: MT4
Procedure, shortened: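 Selectivity index is CD50 (50% viability reduction of uninfected MT-4 cells) divided by ED50 (50% protection of HIV-infected MT-4 cells against cytopathic effect). Both come from parallel assays.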

| SMILES | ED50 [1] [µM] | CC50 (MT4) [µM] | SI [2] |
| --- | --- | --- | --- |
| Cc1cn([C@@H]2O[C@H](CO)C[C@H]2F)c(=O)nc1N | > 500 | > 500 |  |
| Nc1ncnc2c1nc(Br)n2[C@H]1CC[C@@H](CO)O1 | 484 | 500 | 1 |
| [N-]=[N+]=N[C@H]1C[C@H](n2c(Br)nc3c(N)ncnc32)O[C@@H]1CO | > 500 | 409 | < 1 |
| Cc1cn([C@H]2C[C@H](F)[C@@H](CO)O2)c(=O)[nH]c1=O [ALOVUDINE] | 0.001 | 0.197 | 197 |
| Nc1ccn([C@@H]2O[C@H](CO)C[C@@H]2F)c(=O)n1 | 9.8 | 117 | 12 |
| Nc1ncnc2c1ncn2[C@H]1CC[C@@H](CO)O1 | 6.4 | 890 | 139 |
| Cc1cn([C@H]2C[C@H](N=[N+]=[N-])[C@@H](CO)O2)c(=O)[nH]c1=O [ZIDOVUDINE] | 0.003 | 4.8 | 1600 |
| [N-]=[N+]=N[C@H]1C[C@H](n2cnc3c(O)ncnc32)O[C@@H]1CO | > 8 | 15 | < 2 |
| Cc1cn([C@@H]2O[C@H](CO)C[C@H]2F)c(=O)[nH]c1=O | 53 | > 500 | > 9.4 |
| OC[C@H]1O[C@@H](n2cnc3c(O)ncnc32)C[C@@H]1F | 484 | 500 | 1 |
| COc1ccn([C@H]2C[C@H](F)[C@@H](CO)O2)c(=O)n1 | 46 | 348 | 7.6 |
| O=c1[nH]c(=O)n([C@H]2C[C@H](F)[C@@H](CO)O2)cc1F | > 20 | 40 | < 2 |
| [N-]=[N+]=N[C@H]1C[C@H](n2cnc3c(N)ncnc32)O[C@@H]1CO | 5 |  |  |
| Cc1cn([C@H]2C[C@H](F)[C@@H](CO)O2)c(=O)nc1N | 1.7 | 7.7 | 4.5 |
| Cc1cn([C@H]2C=C(F)[C@@H](CO)O2)c(=O)[nH]c1=O | 11 | 240 | 22 |
| Nc1ncnc2c1ncn2[C@H]1C[C@H](F)[C@@H](CO)O1 | 50 | 557 | 11.1 |
| Cc1cn([C@@H]2O[C@H](CO)C[C@@H]2F)c(=O)[nH]c1=O | > 500 | > 500 |  |
| O=c1[nH]c(=O)n([C@H]2C[C@H](F)[C@@H](CO)O2)cc1Cl [RALURIDINE] | 0.38 | 535 | 1410 |
| O=c1[nH]c(=O)n([C@H]2C[C@H](F)[C@@H](CO)O2)cc1Br | 0.41 | 24 | 59 |
| O=c1[nH]c(=O)n([C@H]2C[C@H](F)[C@@H](CO)O2)cc1I | 0.16 | 2.17 | 13.6 |
| O=c1ccn([C@H]2C[C@H](F)[C@@H](CO)O2)c(=O)[nH]1 | 0.04 | 16 | 400 |
